Measurements taken from ChEMBL document CHEMBL3046752, “Characterization of the volatile constituents in the essential oil of Pistacia lentiscus L. from different origins and its antifungal and antioxidant activity” (2007).

Assays:
Aspergillus flavus [1] = assay: Antifungal activity against Aspergillus flavus assessed as mycelial growth at 60 uL after 4 to 12 days by agar disk diffusion method relative to untreated control; type: functional
Method in brief: (§1)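 Aspergillus flavus, isolated from feeds, was grown on PDA plates seeded with 6 mm mycelial plugs from 10-day cultures. Three paper disks per dish carried either 60 µL pure essential oil or 60, 40 or 20 µL of single major oil constituents. Plates were sealed and incubated in the dark at 22 °C. Average colony diameter was read at 4, 8 and 12 days against water-impregnated disk controls.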

Aspergillus flavus [2] = assay: Antifungal activity against Aspergillus flavus assessed as mycelial growth at 20 uL after 4 to 12 days by agar disk diffusion method relative to untreated control; type: functional; method in brief: as §1

| SMILES | Activity (Aspergillus flavus [1]) [%] | Activity (Aspergillus flavus [2]) [%] |
| --- | --- | --- |
| CC1=CC[C@H](C(C)C)C=C1 [ALPHA-PHELLANDRENE] | 0 | 0 |
| CC1=CC=C(C(C)C)CC1 [ALPHA-TERPINENE] | 0 | 0 |
| CC1=CC[C@@H](C(C)(C)O)CC1 [ALPHA-TERPINEOL] | 100 | 100 |
| CC1=CCC(C(C)C)=CC1 [GAMMA-TERPINENE] | 0 | 0 |
| CC1=CCC(O)(C(C)C)CC1 (configuration not stated) [TERPINEOL] | 100 | 100 |
| CC1=CCC(=C(C)C)CC1 [TERPINOLENE] | 0 | 0 |
